Two compounds from publication PMC7125830 (Antiviral Research, 1999) can be followed below.

One series deals with A549 cells. Put plainly: Initial cytotoxicity study. The series is classed as cell-based, Human. Conditions: at 100 μM concentration. In short, it runs like this: (§1)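 Confluent monolayers in triplicate wells of 24-well plates, exposed to compounds diluted from 0.1M DMSO stocks in growth medium (final 10−4 M to 10−8 M). A DMSO co-solvent control was run for each dilution and compared with cell controls. Cytotoxicity scored by abnormal morphology: clumping, detachment or rounding up of cells. Scored +/−.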

Another series concerns Vero cells. Put plainly: Initial cytotoxicity study. The series is classed as cell-based, African green monkey. The settings on record: at 100 μM concentration. An outline of the steps:
as §1

For another series, the system named is HSV-1 McKrae strain. Put plainly: Plaque reduction assay, HSV-1 in Vero cells. The series is classed as cell-based, herpes simplex virus type 1. Conditions: Human alphaherpesvirus 1, Vero, 96 h. An outline of the steps: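 Confluent Vero monolayers in 24-well plates infected with 100 pfu McKrae strain per well, adsorbed 1 h at 37°C, washed with Hanks' BSS. Agar overlay containing compound dilutions applied to triplicate wells, alongside triplicate cell and virus controls. Day 4: methanol:acetic acid (3:1) fixation, 1% crystal violet stain, plaque count. IC50 calculated from dose-response plots; selectivity index taken as TC50/IC50.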
(In general: Plaques are areas of infected cells; plaque reduction assays count them against a control.)

With `Nc1ccn(C[C@@H](CO)OCP(=O)(O)O)c(=O)n1` [Cidofovir], in the series with A549 cells, the Cytotoxicity entry was “− (A549 cells)”.

One may read the IC50 as the concentration that inhibits the measured activity by half. For `Nc1nc2c(ncn2COCCO)c(=O)[nH]1` [Acyclovir, acyclovir], the Cytotoxicity entry with Vero cells is “− (Vero cells)”. Further, in the series with HSV-1 McKrae strain, the IC50 worked out at 1.8 µM.
